Results as given in the EternaBench riboswitch data.

Test system: MS2 coat protein
Experiment: apparent Kd, MS2 coat protein; higher = weaker binding; RNA-MaP array; FMN 200 µM where present
Outline: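 SNAP-549-labelled MS2 coat protein, doubled from 0.7 or 1.5 nM to 3 µM, was titrated over designs transcribed by stalled E. coli RNA polymerase on Illumina sequencing-chip clusters. Titrations were run without and then with constant ligand in 100 mM Tris-HCl pH 7.5, 80 mM KCl, 4 mM MgCl2, BSA, DTT, yeast tRNA and Tween-20. The apparent Kd is the median of filtered per-cluster fits to green signal normalised to red-channel RNA signal and control-cluster median Fmax.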

[1] = designed as: ON switch for flavin mononucleotide, no ligand
[2] = ligand present: flavin mononucleotide, designed as: ON switch for flavin mononucleotide
[3] = designed as: OFF switch for flavin mononucleotide, no ligand
[4] = ligand present: flavin mononucleotide, designed as: OFF switch for flavin mononucleotide

Sequence	apparent Kd [1] [nM]	apparent Kd [2] [nM]	apparent Kd [3] [nM]	apparent Kd [4] [nM]
UGUUGUAUUACAGGAUAUCUAUUGUUAUUAUUUAGAGAAGGGUAUUCACAUGAGGAUCACCCAUGUAUAUACGAGGAAGUUGUG	45.3	45.5		
AAGACAUGAGGAUCACCCAUGUAAAGACCGGUCAAUCAAUGUGAGGAUAUUCCAUAAUUGAUAGGGAAGAAGGCACUGGGUUGA	106	50.2		
ACUAGAUGAGGAUAUGCAUGUUUUCAUGUUCUUCUAGAUUAACAUGAGGAUCACCCAUGUAGAAGGCGUCUUAU			19.4	37.9
GAAUUUUUACAGAAGGUGUUUUACAUGAGGAUCACCCAUGUUUUAUUGUUUAAAUUUGUUAUUUACAAGGAUAUGUUCUAUUCU	26.7	19.7		
UGGUACUAAGGAGGAUAUGGGAAGAUACAUGAGGAUCACCCAUGUUUAAGAAUGCCGAGAGGCAACUAGAAGGCCCUAGUACCU	415	21.9		
AUUAUUGACAUAGGAUAUUGUUACAUGAGGAUCACCCAUGUUAUUUGGGAAUUAGGAAUAUUUUACAAGAAGGAUGUUGUUACA	106	72.5		
AGAAACUACGAGAAGGACAUGUGGAAAAACGCAAACAUGAGGAUCACCCAUGUAGGAUAUCGUAGUUUCAGGAUCGUGAGAUCA			304	367
GAUUAAUGCAAGGAUAUGCUAUUAUUUUAUUUUGCAGAAGGUGCAACAUGAGGAUCACCCAUGUUGGAGGGUAU			19.8	29.8
CGCUCAAGAGAGAAGGAUAGAGUCAGAAGGCGUUACAUGAGGAUCACCCAUGUUUUGUAUAGUAACGAGGAUAUGAAAUGAGCG			19.7	15
UCAACCGGCGCCGGUUGAACAUGAGGAUCACCCAUGUACUCCAGAAGGCCGCCCAAGAACGGAGUGGAGGAUAUGGAAGUUCUC	47.2	30.1		
ACUGUUUGAUUCCUCUUAUACAUGAGGAUCACCCAUGUUAUCGAGGAUAUGCAUUAGAGUGUUUAGCAGAAGGCGAUGUAAUUG			6.84	19.9
UUGGUAUCUGCAGGAUAUUGUAUUUUAAUACUUCAAGAAGGGCAUUACAUGAGGAUCACCCAUGUUUACAUGGUCAUAUUAGUU			26.1	20.8
UGUCGGAGCAGAGGAUAUUACAUGAGGAUCACCCAUGUAUGAACCAAUAUCUGGAAACAGCAAUGUAAGAAGGCUGCUCCGACA			7.16	47.3
ACAUGAGGAUCUCCCAUGUAAAAUUAGGAUAUAUGACUGCACAUGAGGAUCACCCAUGUUUUACCGUAGAAGGGAUAAAUAAUU	867	855		
GCCAGGAUGUAAGGAUAUGCUGAGGAUAACUCAGCAGAAGGUACAUGAGGAUCACCCAUGUAAUCCUAAUAAUAAUAACCUGGC			11.5	17.4
AUAUCCUUUUUAUACAUGAGGAUCACCCAUGUUUUUCUUACGUAGGAUAUCGUUGUUUUUUUUUACGAGAAGGACGUAGAAUGU	23.6	23.9		
ACCUUACUGGUCAGGAUAUACAGUCUUGGGUGGGUGUAGAAGGGACAUGAGGAUCACCCAUGUAGGUUGCAGCA			129	126
ACAUGAUAUGUAGGAUAUCACAUUAAUUGAUUCAUAUUUCAAUAUAGCAUUUGAGAAGGACAUUUACAUGAGGAUCACCCAUGU			9.18	8.64
UAUAUAAUUAAGAGCUGGAAAACAACAUGAGGAUCACCCAUGUAGGAUAUCAGCACGAUAAGUGCUGAGAAGGACUACCAGCUC			14	16.8
GUCAGCUCGUGAGGAUAUACAACACUGCUUCGGCAGUGUAUUAAGAGCACAUGAGGAUCACCCAUGUAGAAGGCACGAGCUGAU			5.58	7.61
CAAAGGUGAGGAUAUGCAUAACUAUGACGAAAGUCAUAAACACAUGAGGAUCACCCAUGUAGAAGGCGCCACAA			63.6	47.8
GUGCCGAACCUAGGAUAUCUUAUCGGGUUCCGCCGUGGCUUAGCGACAUGAGGAUCACCCAUGUAAGAGAAGGAGGUGGCGGAG			128	135
ACUUAUAGAGGAUAUACAGUUUAUUACAUGAGGAUCACCCAUGUUCUUCAAUGUAUAUAAGUAGAAGGCUAAGGAA			35	175
GUAGCAAUCGGAGGAUAUUCAUAGCCGAAAGGCACAUGAGGAUCACCCAUGUGGCGAAAGCCUUGGGAGAAGGCCGAUUGCUAC	324	18		
AAAAAACAUGAGGAUCACCCAUGUCUUCGGACAUGAGGAUAUGUACAGACUUCGGUCUGUACAGAAGGCAUGUCUU	97.2	22.8		
CCUUUAUAGAUCCAUUUUAACAACAUGAGGAUCACCCAUGUGCAGGAUAUCGAUUGUUUUACUUUCGAGAAGGGCAAAUUCAGC			19.3	48.7
AAUUAUAUACAGAAGGAGUUAUUUUGAGGAUUACUAGGAUAUGUUCACAUGAGGAUCACCCAUGUCAUAUUGGGAUUUAUUAUU			19.5	26.7
CGAUAAUAUAGUUAUCCGUAGCGAACAUGAGGAUCACCCAUGUAGGAUAUGUUACUAAACUAGUAACAGAAGGGCAUGAGUCUU			32.1	74.5

Sequence	apparent Kd [1] [nM]	apparent Kd [2] [nM]	apparent Kd [3] [nM]	apparent Kd [4] [nM]
GGUCGGAGCAGAGGAUAUUACAUGAGGAUCACCCAUGUAUGAACCAAUAGCUGGAAACAGCAAUGUAAGAAGGCUGCUCCGACA			13.5	173
AUAUCUCUAUAAGUUCCAAUACGAACAUGAGGAUCACCCAUGUAGGAUAUGCUAGAAGUAGAGUUGCAGAAGGACAAGUACCUU			7.48	6.75
UAUACACAUGAGGAUCACCCAUGUGAGGAUAUGUAAAAAAAACCGACGGUUUUUUUUUACAGAAGGCACAUAUA			51.6	53.5
UCCACUGCUGAGAAGGGAUACGUUUGGGUCGCAUCAGGAUAUCGAUACAGUGCAGCAUGAGGACAUGAGGAUCACCCAUGUGUG	140	29.5		
ACAUAAAUUCGAGGAUAUCGGUGAUAUAAUUUACGAGAAGGCGAUAAUAGUUAUAAACUUAUAGACAUGAGGAUCACCCAUGUA	30.2	28.3		
AAAAAGUUAGGAUAUACAUGAGGAUCACCCAUGUACAUAUAUGGAGAAAAAAACAGUAGUAGAAGGGACAAAAA			25.6	35.1
CAUAUACAGGGAGGAUAUAACAUGAGGAUCACCCAUGUGCAAUGCUCAAUGUUAGAAGGCCCAAUAGAAUCGCAAAAGGCAUCC			89.8	272
ACAUGAGGAUCACCCAUGUGUGCAUAGGAUAUUGAGGAUUUGGGAUGUUUUUUUGGAUUUGCCCACAAGAAGGAUGAAAGUGUU	12.8	11.3		
UUAAGUCAUGUAGGAUAUCCGAGGCGAAGCGUUGGAGAAGGACAUGAGGAUCACCCAUGUUCUAGCGUCUGAGUACAGAUGCAG			29.5	94.7
GGGCCGGUGGAGAAGGAGCUUGCGAAACGCAUGCUAGGAUAUCCACAUGAGGAUCACCCAUGUGGGAAUAUCUGAUUUUCGCAG			4.36	4.84
UAAUGACCUGUACCUAGUUGGUGACAUGAGGAUCACCCAUGUCAGGAUAUCGGGUUUGAAAACAACGAGAAGGGACAACGGGUG			20.9	42.1
UUAUGUAUUGUAGGAUAUCACAAGUUAUGUAUUAUAAUUGUAAUUUUGUAAUGAGAAGGACAUAUACAUGAGGAUCACCCAUGU			18.9	14.9
AGCACGAAAGUGCAACGAUGUACGAGAAGGACAUGAGGAUCACCCAUGUAGGAGUAACUCCAAAUGUAGGAUAUCGUACAUCGA			568	79
CAACAGUCAGGAUAUGCAAAAAAAACGCAACGCAAAAAAAAGCAGAAGGGACAUGAGGAUCACCCAUGUUGUCG			30.2	26.3
AGUCGGCAUGAGAAGGGUUACAUGAGGAUCACCCAUGUGAUCAAAUCGUUAACAGGAUAUCAGGCGUCGGGCUUUGCCCGGAGG			16.4	106
GGAAAACAUGAGGAUCACCCAUGUGAGGAUAUCGAUGUCCAAAGGAAAGUGCGGGACUCGAGAAGGCACUUGGA			45.4	39
CUAUCUUGCAAGGAUAUGCAAUUUAUUAUUUAUGCAGAAGGUGCUACAUGAGGAUCACCCAUGUUUCUGGGUUU			134	257
GAGGACUGAAUAAUAAGUAGAAAUACAUGAGGAUCACCCAUGUAGGAUAUCGUCAGGAAUACUGACGAGAAGGACAUACAGUCC			14.1	18.1
CCUAUACAUGAGGAUCACCCAUGUCAGGAUAUAGAAAGCCGCGGAAUAGGCCGCGGCACUAGAAGGGACUGGCU			27.5	40.5
GCCUUACCGGUCAGGAUAUACACUCGUCACUCCUUGUAGAAGGGACAUGAGGAUCACCCAUGUACAUUACAUUC			38.6	38
CCACGUCCCAUUAACAUGAGGAUCACCCAUGUCAAAAGACAUGAGGAUAUGCUACCUAAUUGGUAGCAGAAGGCAUGGACGUGG	953	87.8		
GAAGAAAAGGCAGGAUAUCAGAAACACAUGAUAAGGAGAUGCAACAUGAGGAUCACCCAUGUAAAUGAGAAGGGCCGCCCUUCC			35.6	62.1
AUUGAUGUUGAGGAUAUGCUUUUAUUUAUUCUUGCAGAAGGCGAUACAUGAGGAUCACCCAUGUUCAUGGAAGU			40.5	40.6
AUGCUUUUUGUAGGAUAUACAUUUUGUACGUAUGUAGAAGGACAUGAGGAUCACCCAUGUAAAUUAUUAUUAAAUAUCAUACUU			45.8	31.8
UAAAUGUGAGGAUAUUCGAAUAACACGGAGACGUGUUGUUCGGAGAAGGCACAUGAGGAUCACCCAUGUUCCUU			22.7	219
ACAGAGCCUGACAUGAGGAUCACCCAUGUUAGAUUGUUAUGUCAGGAUAUUGUCUAGCAACUAGACAAGAAGGGACGCUCUGUG	71.2	8.88		
CAGCUGAAUGUGAGGAUAUGUCUAGCUUCGGCUAGACAGAAGGCACAUGAGGAUCACCCAUGUCUCAACAGCUG			36.7	488
